Columns and labels:
Format in all cases: functional
Listeria monocytogenes [1] = assay: Antimicrobial activity against Listeria monocytogenes ATCC 19111 assessed as growth inhibition rate at 1470.8 mg/l after 72 hr by spectrophotometry; conditions: ATCC 19111, 72 h, read-out: GI
How it was run: (§1)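 L. monocytogenes was grown at 30 °C in tryptic soy broth, subcultured for 18 h, and exposed to pure volatile compounds (>95% purity). Growth was followed by Bioscreen C optical density every 24 h for 72 h against a 10% Tween 80 control.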

Vibrio parahaemolyticus [2] = assay: Antimicrobial activity against Vibrio parahaemolyticus ATCC 33844 assessed as growth inhibition rate at 1470.8 mg/l after 72 hr by spectrophotometry; conditions: ATCC 33844, 72 h, read-out: GI
Salmonella typhimurium [3] = assay: Antimicrobial activity against Salmonella enterica subsp. enterica serovar Typhimurium ATCC 14028 assessed as growth inhibition rate at 1470.8 mg/l after 72 hr by spectrophotometry; conditions: ATCC 14028, 72 h, read-out: GI
How it was run: (§2)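 Salmonella Typhimurium ATCC 14028 grown in nutrient broth at 30 °C, precultured 24 h, then subcultured 1:100 for 18 h before testing. Single volatile compounds (>95% pure) were added. OD was read every 24 h over 72 h in a Bioscreen C, with 10% Tween 80 as the comparison control.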

Escherichia coli [4] = assay: Antimicrobial activity against Escherichia coli O157:H7 ATCC 43894 assessed as growth inhibition rate at 1470.8 mg/l after 72 hr by spectrophotometry; conditions: O157:H7 ATCC 43894, 72 h, read-out: GI
Staphylococcus aureus [5] = assay: Antimicrobial activity against Staphylococcus aureus ATCC 25923 assessed as growth inhibition rate at 1470.8 mg/l after 72 hr by spectrophotometry; conditions: ATCC 25923, 72 h, read-out: GI
Bacillus cereus [6] = assay: Antimicrobial activity against Bacillus cereus ATCC 11778 assessed as growth inhibition rate at 1470.8 mg/l after 72 hr by spectrophotometry; conditions: ATCC 11778, 72 h, read-out: GI
How it was run: (§3)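 Pure volatile compounds (purity >95%; one at 90%) were tested against B. cereus ATCC 11778. The strain was grown at 30 °C in nutrient broth for 24 h, then subcultured for 18 h. Optical density was read in a Bioscreen C every 24 h for 72 h, with 10% Tween 80 as the control.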

Listeria monocytogenes [7] = assay: Antimicrobial activity against Listeria monocytogenes ATCC 19111 assessed as growth inhibition rate at 3.8 mg/l after 72 hr by spectrophotometry; conditions: ATCC 19111, 72 h, read-out: GI; how it was run: as §1
Vibrio parahaemolyticus [8] = assay: Antimicrobial activity against Vibrio parahaemolyticus ATCC 33844 assessed as growth inhibition rate at 3.8 mg/l after 72 hr by spectrophotometry; conditions: ATCC 33844, 72 h, read-out: GI
Salmonella typhimurium [9] = assay: Antimicrobial activity against Salmonella enterica subsp. enterica serovar Typhimurium ATCC 14028 assessed as growth inhibition rate at 3.8 mg/l after 72 hr by spectrophotometry; conditions: ATCC 14028, 72 h, read-out: GI; how it was run: as §2
Escherichia coli [10] = assay: Antimicrobial activity against Escherichia coli O157:H7 ATCC 43894 assessed as growth inhibition rate at 3.8 mg/l after 72 hr by spectrophotometry; conditions: O157:H7 ATCC 43894, 72 h, read-out: GI
Staphylococcus aureus [11] = assay: Antimicrobial activity against Staphylococcus aureus ATCC 25923 assessed as growth inhibition rate at 3.8 mg/l after 72 hr by spectrophotometry; conditions: ATCC 25923, 72 h, read-out: GI
Bacillus cereus [12] = assay: Antimicrobial activity against Bacillus cereus ATCC 11778 assessed as growth inhibition rate at 3.8 mg/l after 72 hr by spectrophotometry; conditions: ATCC 11778, 72 h, read-out: GI; how it was run: as §3

With `C=C1CC/C=C(/C)CC[C@@H]2[C@@H]1CC2(C)C` [CARYOPHYLLENE] the inhibition of growth at 1470.8 µg/mL (Listeria monocytogenes [1]) was 7.2%, the inhibition of growth at 1470.8 µg/mL (Vibrio parahaemolyticus [2]) was 26.5% and the inhibition of growth at 1470.8 µg/mL (Salmonella typhimurium [3]) was 10.2%. The inhibition of growth at 1470.8 µg/mL (Escherichia coli [4]) was 12.8%, the inhibition of growth at 1470.8 µg/mL (Staphylococcus aureus [5]) was 54.7% and the inhibition of growth at 1470.8 µg/mL (Bacillus cereus [6]) was 32.1%.
Molecule `C=CC(C)(O)CCC=C(C)C` (configuration not stated) [LINALOOL] has an inhibition of growth at 3.8 µg/mL (Listeria monocytogenes [7]) of 0.6%, an inhibition of growth at 3.8 µg/mL (Vibrio parahaemolyticus [8]) of 0% and an inhibition of growth at 3.8 µg/mL (Salmonella typhimurium [9]) of 8.2%. For the same molecule, the inhibition of growth at 3.8 µg/mL (Escherichia coli [10]) was 2.1%, the inhibition of growth at 3.8 µg/mL (Staphylococcus aureus [11]) was 2.6% and the inhibition of growth at 3.8 µg/mL (Bacillus cereus [12]) was 8.6%.

Source: ChEMBL document CHEMBL3046951, “Volatile constituents from the leaves of Callicarpa japonica Thunb. and their antibacterial activities” (2004)
